# Bioassay records deposited in PubChem by several laboratories.
# The list is not random: actives were taken first. Their share in the collection is about 9.2%.
# HCT116 PTEN-null = growth suppressors of cells with PTEN tumor suppressor deletion; 1.2% of 140,000 active; HCT116 PTEN-null viability, CellTiter-Glo, 60 h; active compounds read low; viability, % at 10 µM;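 active = viability at or below a set limit, 4 SD under the median of all tested compounds, cut at about 3.7% in these data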;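 also: PTEN knockout HCT116 line with beta catenin targeted HCT116 as companion control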
# Autophagy mod = modulators of autophagy; 0.98% of 190,000 active; MEF GFP-LC3 puncta imaging; test concentration mostly 10 µM; AID 463193; calls only at 10 µM (by protocol);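 active = percentage of spot-positive cells more than 3 SD above its plate mean, without a fluorescence outlier flag or 80% toxicity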
# bCat KO growth = beta-catenin-lacking colon tumor cell growth suppression; HCT116 beta-catenin knockout viability, CellTiter-Glo, 60 h; active compounds read low; viability, % at 10 µM; 1.5% of 140,000 active;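 active = viability at or under a set limit, the compound median less 4 SD, cut at about 6% in these data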
# Dynein transport = blocks dynein driven cargo transport along microtubules | 0.47% of 220,000 active | 3617.4 mouse cells, GR-EGFP nuclear translocation imaging; test concentration mostly 20 µM; stimulated with dexamethasone, 1 µM; active compounds read low | AID 1381 | z-score, hits read low;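 active = plate z-score of nuclear minus cytoplasmic receptor signal below a set negative limit, without overly bright fluorescence or cell loss, cut at about -3.5 in these data, passing the limit was not always enough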;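 also: z-score of nuclear minus cytoplasmic ring GR-EGFP intensity difference per well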
#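 Also added – dexamethasone, 1.0 µM final · Buffer or medium – tet-free, stripped-serum medium · Schedule – induction 48 h, compound 1 h, agonist 30 min · Detection – formaldehyde fixation, Hoechst nuclear stain, 10x automated fluorescence imaging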
# L major viab = inhibitors of Leishmania major promastigote growth; Leishmania major promastigotes, resazurin fluorescence viability; 9% of 200,000 active; inhibition, % at 10 µM; in the data active = inhibition above about 50%;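 also: promastigotes grown with compound for 44 hours at 28 °C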
# A number is an active result; – = inactive; · = no result given; + = active, no number.
SMILES,HCT116 PTEN-null,Autophagy mod,bCat KO growth,Dynein transport,L major viab
C=CCNC(=O)c1ccc(OC)cc1,·,·,·,–,·
Cc1ccc(N(CC(=O)NN=C2CCN(C)CC2)S(=O)(=O)c2ccccc2)c(C)c1,–,–,–,–,59.6
COc1cccc(C(=O)Oc2ccc3c(C)cc(=O)oc3c2C(C)=O)c1,–,–,–,–,–
COc1ccc(-c2cc(C#N)nc(N3CCNCC3)n2)cc1,0.4,–,0.6,–,100
COc1ccc(S(=O)(=O)N(CCc2ccccc2)CC(=O)N/N=C/c2ccc3c(c2)OCO3)cc1,–,–,–,–,99
COc1ccc(CC2(CO)CCN(C(C)Cc3ccc(Cl)cc3)CC2)cc1 (stereo not drawn),·,–,·,–,86
COc1cccc(Nc2nnc(SCC(=O)Nc3sccc3C(N)=O)s2)c1,·,–,·,–,65.0
Cc1[nH]n2c(=O)c3c(nc2c1-c1ccc(Cl)cc1)CCC3,–,–,–,–,99.5
O=C1CC(N2C(=O)/C(=C/C=C/c3ccccc3)SC2=S)C(=O)N1c1ccccc1 (stereo not drawn),–,–,–,–,56.2
CCOC(=O)C1=C(C(C)=O)C(c2cccnc2)C(C#N)=C(N)O1 (stereo not drawn),–,–,–,–,–
CCCCCC(=O)Nc1ccc2oc(-c3cncc(Br)c3)nc2c1,–,+,–,–,–
COc1cc(-c2nnc3n2N=C(c2ccccc2)CS3)cc(OC)c1OC,–,+,–,–,–
CN(C)c1ccc(P(=O)(Nc2cccc(C(F)(F)F)c2)N2CCOCC2)c(NC(=O)c2cccs2)c1 (stereo not drawn),–,–,–,–,59
Cc1oc2ccc(O)c(CN3CCOCC3)c2c1C(=O)c1ccc(Cl)cc1,–,–,–,–,52
CNC(=S)Nc1ccc(C)cc1,–,–,–,–,–
NC(=O)CCC(NC(=S)Nc1ccccc1)C(=O)O (stereo not drawn),·,·,·,–,·
COCCN1Cc2cccc(C(=O)NCc3cccs3)c2C1=O,·,–,·,–,–
CN(C)C(=O)C1C2NC(=S)N(c3cccc(Cl)c3)C1(C)Oc1ccc(Cl)cc12 (stereo not drawn),·,–,·,–,–
CCOC(=O)c1sc(Nc2nc3ccc(OC)cc3s2)cc1C,–,–,–,–,–
CCOC(=O)N/N=C/c1c(C)c(C(=O)c2ccc(F)cc2)n2ccccc12,·,–,·,–,–
Cc1ccc(NC(=S)N(CCN(C)C)C(C)c2cccnc2)cc1 (stereo not drawn),·,–,·,–,–
CC1CC(C)CN(C(=O)C(NS(=O)(=O)c2ccc(Br)s2)c2ccccc2)C1 (stereo not drawn),–,–,–,–,81
CCOc1ccccc1-c1nc(-c2cc3ccccc3nc2OC)no1,–,–,–,–,–
O=C(NNC1=Nc2cccc3cccc1c23)c1ccc(Br)cc1,·,–,·,–,82
CSc1ccc(/C=C(\C#N)C(=O)NC2CCCCC2C)cc1 (stereo not drawn),–,–,–,–,55
SMILES,HCT116 PTEN-null,Autophagy mod,bCat KO growth,Dynein transport,L major viab
CCOC(=O)CCN(Cc1cccs1)S(=O)(=O)c1ccc(Cl)cc1,–,–,–,–,97
COc1cc(/C=C2\SC(=O)N(CCNC(=O)c3sc4cc(F)ccc4c3Cl)C2=O)cc(OC)c1OC,·,+,·,–,–
COc1ccc2c(n1)Sc1nc3ccccc3nc1N2,·,·,·,–,·
COc1ccc(CC(=O)NNC2=Nc3cccc4cccc2c34)cc1OC,·,·,·,–,·
COc1ccc2[nH]c(=O)c(CN(Cc3cccs3)S(=O)(=O)c3c(C)ccc4nsnc34)cc2c1,–,–,–,–,98.2
COCCCn1c(C)nnc1-c1cnn(-c2ccccc2)c1N,·,–,·,–,–
O=C(c1ccccc1NS(=O)(=O)c1cccc(C(F)(F)F)c1)N1CCc2ccccc21,–,–,–,–,66
Cn1cc(Br)c(C(=O)N2CCc3ccccc32)n1,–,–,–,–,–
Cc1[nH]c2ccccc2c1CCNC(=O)c1ccc2c(c1[N+](=O)[O-])C(=O)c1ccccc1C2=O,–,–,2.3,–,95
Cc1nn(CC(N)=O)c(=O)c2ccccc12,–,–,–,–,99.8
Cc1ccc(-c2nc3ncccc3o2)cc1NC(=O)CC(C)C,–,–,–,–,92
O=C(Nc1ccccc1)c1snc2c(=O)[nH]cnc12,·,–,·,–,–
